RAM inhibit: inhibitors of the yeast RAM network; S. cerevisiae dse1pr::URA3 reporter, 5-FOA growth OD615, 2 d; analog-sensitive cbk1-as2 kinase mutant strain; inhibition, % at 50 µM; actives 1.8% (n = 190,000); AID 868;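 active = inhibition above a set limit, 3 SD over mean compound inhibition, cut at about 8.4% in these data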;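 note: 0% = DMSO-only wells with no growth and 100% = 10 µM 1-NA-PP1 full growth; inhibition rescues growth on 5-FOA so higher OD means more RAM inhibition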
Biofilm kill mix: mixtures killing C. albicans biofilm. C. albicans biofilm persisters + clotrimazole, fluorescence viability; primary screen in compound mixtures of four per well. inhibition, % at 7.6 µM. actives 0.02% (n = 120,000);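 active = inhibition above 30.3% in the primary screen of four-compound pools, then above 30% when the compound was retested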;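 note: compounds exposed to preformed 24 h biofilms for 48 h; 0% = untreated biofilm control and 100% = clotrimazole plus chlorhexidine kill blank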
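Test system: C. albicans CAF4-2 wild-type biofilms; buffer or medium: RPMI/MOPS medium, pH 7.0; schedule: 24 h biofilm formation, then 48 h compound exposure, 37 °C; detection: Alamar Blue fluorescence; measure: percent inhibition of biofilm viability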
Arbovirus anti: arbovirus infection inhibition; arbovirus infection cell-based antiviral screen; inhibition, % at 10 µM; actives 0.37% (n = 200,000); in the data active = inhibition above about 30%
Hck-Nef inh: human Hck-Nef kinase inhibition; AID 463187; inhibition, % at 20 µM; Recombinant Hck-YEEI plus Nef, Z-Lyte FRET kinase assay; actives 0.68% (n = 220,000); P08631;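 active = Hck-Nef kinase inhibition above about 50%, limit read from the data; inactive = inhibition below that limit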;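 note: 0% = DMSO with Hck plus Nef and 100% = Hck alone without Nef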
p47phox inh: p47phox (human) inhibition. actives 0.53% (n = 220,000). inhibition, % at 24.7 µM. p47phox/p22phox peptide binding, fluorescence polarization, 2 h. AID 1274;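 active = inhibition above about 30%, limit read from the data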;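 note: 0% = p47phox with labelled peptide and 100% = labelled peptide alone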
Target sequence (P14598 whole entry, looked up): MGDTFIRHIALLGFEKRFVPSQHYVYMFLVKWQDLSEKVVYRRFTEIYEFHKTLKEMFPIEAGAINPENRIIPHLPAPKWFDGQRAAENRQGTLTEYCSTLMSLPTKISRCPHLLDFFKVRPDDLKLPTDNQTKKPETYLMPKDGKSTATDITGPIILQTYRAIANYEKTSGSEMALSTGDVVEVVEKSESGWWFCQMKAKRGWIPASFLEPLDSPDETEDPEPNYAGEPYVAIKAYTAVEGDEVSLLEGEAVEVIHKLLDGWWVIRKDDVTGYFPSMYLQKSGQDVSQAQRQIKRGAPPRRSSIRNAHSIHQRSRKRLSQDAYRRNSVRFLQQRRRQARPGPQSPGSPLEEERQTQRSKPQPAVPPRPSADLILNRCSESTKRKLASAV
WT yeast gro inh: growth inhibition of WT yeast, mitochondrial fusion screen; mitochondrial fusion phenotypic screen, WT strain; inhibition, % at 10 µM; actives 2.1% (n = 190,000); AID 1362; in the data active = inhibition above about 58%; tested in S. cerevisiae
An asterisk follows results filed as active; . = no result given. Most compounds without a hit are left out; they make up all but 4.6% or so of the library.

SMILES	RAM inhibit	Biofilm kill mix	Arbovirus anti	Hck-Nef inh	p47phox inh	WT yeast gro inh
CC(C)CCNC(=O)c1cc(C(=O)c2cc(Br)ccc2O)cn(CCC(C)C)c1=O	9.2*	8.5	8.6	23.9	-18.2	-7.7
CCN(CC)P(=O)(NC(=O)C(Cl)(Cl)Cl)N(CC)CC.[Cl-].[Cl-].[Cl-].[Nd+3]	2.2	.	2.6	0.4	33.1*	7.7
CN1CCc2nc(N)c(C#N)c(-c3ccccc3)c2C1	0.8	.	9.7	-0.7	-12.9	12.2
CC(C)CN1CCN(Cc2cccc3c2OCO3)CC1CCO (stereo not drawn)	0.0	21.7	4.5	21.3	0.7	-13.6
O=P(Oc1ccccc1)(Oc1ccccc1)C(Nc1ccccc1)c1ccccc1 (stereo not drawn)	9.4*	13.7	0.3	-0.9	-5.9	47.7
CNC(=O)c1cccn(Cc2ccc(C(F)(F)F)cc2)c1=O	2.5	20.3	-2.1	16.6	-5.3	4.6
O=C(Nc1ccc(C(F)(F)F)cc1)c1cccn(Cc2ccc3c(c2)OC(F)(F)O3)c1=O	10.2*	.	10.0	2.3	-19.1	44.1
CC1=CC(=C2C(=O)NC(=S)NC2=O)C=C(C(F)(F)F)N1Cc1ccccc1	4.8	17.6	-18.2	23.6	-27.5	-10.7
CCC(C)C12CN3CCN(CC(C)(C3)C1O)C2 (stereo not drawn)	0.3	3.5	-0.4	11.6	1.3	15.5
CCC(C)NC(=O)c1c(N)n(CC2CCCO2)c2nc3ccccc3nc12 (stereo not drawn)	9.1*	.	-13.6	42.3	-21.0	23.5
CCC(C)NC(=O)c1c(N)n(CCCOC)c2nc3ccccc3nc12 (stereo not drawn)	-1.6	.	-25.6	48.3	-21.4	4.5
NC(=O)CN1C2CCC1CC(NC(=O)C1CC1)C2 (stereo not drawn)	0.6	.	2.5	-1.3	-2.5	-19.6
COc1ccc(N2C(=O)NC(=O)/C(=C/c3ccc4c(c3)Cc3ccccc3-4)C2=O)cc1	1.1	14.6	-5.1	87.1*	-13.4	-6.7
O=c1c2ccccc2nc(CSc2ncnc3nc[nH]c23)n1-c1ccccc1Cl	10.2*	15.3	4.7	4.5	-9.6	-2.5
CCCCCn1c(=O)c(C(=O)Nc2ccncc2)c(O)c2ccccc21	.	.	-12.0	.	.	16.7
Cc1nc2ccccc2c(=O)n1-c1ccncc1	.	6.6	.	1.1	-5.4	.
Cc1nc2ccccc2c(=O)n1-c1ccc(F)cc1	0.2	.	-6.3	-5.7	32.3*	8.3
CN1C(=O)C(=Cc2ccc(-c3cccc(Cl)c3)o2)C(=O)N(C)C1=O	0.3	17.8	-1.5	25.6	-23.0	9.8
CCCCCCn1c(=O)c(C(=O)Nc2cnccn2)c(O)c2ccccc21	8.7*	12.4	-21.2	-15.3	-3.4	11.4
CN1C(=O)C(=Cc2sc(=O)n(-c3ccccc3)c2N2CCCCC2)C(=O)N(C)C1=O	.	15.9	.	11.3	82.6*	.
CNS(=O)(=O)c1ccc(N=Cc2c(O)n(-c3cccc(C)c3)c(=O)[nH]c2=O)cc1	1.2	1.7	2.2	19.1	11.9	-3.0
Cc1nc2cc(C(=O)N3CCC4(CC3)OCCO4)ccc2n1-c1ccc(Br)cc1	3.9	.	-2.5	0.0	-7.6	-2.1
COc1ccc2c(CN3CC=C(c4ccccc4)CC3)cc(=O)oc2c1	0.6	14.5	1.8	20.6	-14.0	37.1
CC1=CC(=C2C(=O)NC(=S)NC2=O)C=C(C(F)(F)F)N1CCc1ccccc1	10.8*	3.6	6.9	20.5	-23.3	-4.2
O=c1[nH]c(=S)[nH]c(O)c1N=Nc1ccc2c(c1)OCCO2	.	5.9	.	-10.0	-137.1	.
SMILES	RAM inhibit	Biofilm kill mix	Arbovirus anti	Hck-Nef inh	p47phox inh	WT yeast gro inh
N#Cc1ccccc1Cn1cc(C(=O)c2ccco2)c2ccccc21	1.9	.	2.0	-2.9	-12.6	18.7
O=c1[nH]c(=S)[nH]c(O)c1N=Nc1ccc2c(c1)OCO2	10.0*	11.6	-23.3	2.8	-147.2	8.2
CNS(=O)(=O)c1ccc(N=Cc2c(O)n(-c3ccccc3)c(=O)[nH]c2=O)cc1	9.4*	7.2	18.3	9.4	-3.6	-23.4
CC(C)CCNC(=O)c1cc(C(=O)c2cc(F)ccc2O)cn(CCC(C)C)c1=O	6.7	8.0	1.9	-5.2	-1.1	4.7
CCN(CCNc1ccc([N+](=O)[O-])c2cccnc12)S(=O)(=O)c1ccc(Cl)cc1	9.5*	.	-2.7	-0.3	-3.9	24.9
CC1=NN(c2ccccc2)C(=O)/C1=C/c1c(O)[nH]c(=S)[nH]c1=O	2.5	.	5.6	-0.5	-52.5	75.9*
CCN(CC)c1ccc(N=Cc2c(O)n(-c3ccc(Cl)cc3)c(=O)[nH]c2=O)cc1	11.2*	.	-7.7	0.5	-17.2	16.6
CC(C)Oc1cc(-n2c(=S)[nH]c3ccccc3c2=O)c(Cl)cc1Cl	3.2	.	-16.3	0.6	-7.3	59.5*
COc1ccc2ccc(O)c(CN3CC=C(c4ccccc4)CC3)c2c1	0.9	18.7	30.1*	5.7	-4.3	60.9*
O=c1[nH]sc2cc(F)ccc12	1.0	11.5	-25.0	-111.3	17.1	73.2*
CN1CCc2nc3sc(C#N)c(N)c3c(-c3cccs3)c2C1	1.3	.	32.1*	4.7	-17.9	-14.2
Cc1ccccc1-n1c(O)c(/C=N/N2CCOCC2)c(=O)[nH]c1=S	-0.3	-4.8	1.9	-18.7	-126.2	-0.5
CCNC(=S)NCCC1=c2ccccc2=N/C1=C\c1c(O)n(C)c(=O)n(C)c1=O	.	13.9	.	-48.6	7.0	.
CC(C)[N+]12CCC(CC1)C(C(O)(c1ccccc1)c1ccccc1)C2 (stereo not drawn)	.	13.4	.	5.6	-5.4	.
Cc1cccc(C)c1NC(=O)c1cccn(Cc2ccc3c(c2)OC(F)(F)O3)c1=O	1.4	.	-34.0	0.1	-8.9	60.8*
O=C(Cn1nc(-c2ccc(Cl)cc2)ccc1=O)N1CCC2(CC1)OCCO2	0.4	13.2	3.8	-0.5	2.1	6.3
O=C(c1ccc2c(c1)ncn2-c1ccc(F)cc1F)N1CCC2(CC1)OCCO2	-0.2	9.3	-16.2	20.4	42.9*	-1.6
O=C1NC(=O)N(Cc2ccco2)C(=O)/C1=C/c1cccn1CCOc1ccccc1Cl	8.7*	5.5	-4.2	0.4	-54.5	-11.9
Cc1cc2c(C(C)C)c(O)c(O)c(C=O)c2c(O)c1-c1c(C)cc2c(C(C)C)c(O)c(O)c(C=O)c2c1O	5.7	10.9	-43.4	102.3*	-6.4	-8.9
C=CCN1C(=O)NC(=O)C(CCc2ccncc2)(CCc2ccncc2)C1=O	-0.2	1.7	4.7	4.5	-7.0	-9.7
O=c1[nH]c2ccccc2o1	-1.1	7.3	1.0	-6.9	3.6	-2.7
CCN(CC)c1ccc(N=Cc2c(O)n(-c3ccc(OC)cc3)c(=O)[nH]c2=O)cc1	3.9	.	-3.1	6.8	-49.2	13.0
Cc1ccc(Sc2ccc(C=C3C(=O)N(C)C(=O)N(C)C3=O)o2)cc1	8.3	4.9	-0.2	70.3*	-3.8	-6.1
CCN(CC)c1ccc(/C=C2\C(=O)NC(=O)N(Cc3ccco3)C2=O)cc1	0.1	17.4	0.9	4.6	126.5*	-6.6
